# pIC50: −log10 of the molar value. Activity calls are given as the source filed them. The rule behind the calls is not given here.
# Legend:
# [1] = biological target: Protein cereblon/Cyclin-dependent kinase 6 (Homo sapiens) (UniProt Q00534+Q96SW2); experiment: Protac activity at CRBN/CDK6 in human A-375 cells assessed as induction of CDK6 protein degradation after 12 hrs by Western blot analysis; assay type: cell-based; conditions: dose 62.5-1000 nM
# Outline: (§1)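 B16F10 and A375 cells treated with DMSO or serial dilutions of compound for 12 h (concentration series), or for the indicated times (time course). CDK2, CDK4 and CDK6 protein levels determined by western blot.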
# B16-F10 [2] = experiment: Induction of apoptosis in mouse B16F10 cells assessed as necrotic cells at 125 nM incubated for 48 hrs by Annexin V-FITC/PI staining based flow cytometry (reference value: 0.21%); assay type: functional
# [3] = biological target: T1, Protein cereblon/Cyclin-dependent kinase 6 (Mus musculus) (UniProt Q8C7D2+Q64261); experiment: Protac activity at CRBN/CDK6 in mouse B16F10 cells assessed as induction of CDK6 protein degradation at 100 nM for 6 hrsin presence of Pomalidomide by Western blot analysis; assay type: cell-based; conditions: B16-F10, time 6.0 hrs
# Outline: (§2)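 B16F10 cells pre-treated 2 h with DMSO, pomalidomide (10 μM), MG132 (20 μM) or a parent CDK ligand, then exposed to 100 nM degrader for 6 h. CDK2/4/6 protein levels read by western blot.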
# B16-F10 [4] = experiment: Induction of apoptosis in mouse B16F10 cells assessed as viable cells at 500 nM incubated for 48 hrs by Annexin V-FITC/PI staining based flow cytometry (reference value: 95.9%); assay type: functional; conditions: read-out: Activity
# B16-F10 [5] = experiment: Induction of apoptosis in mouse B16F10 cells assessed as necrotic cells at 500 nM incubated for 48 hrs by Annexin V-FITC/PI staining based flow cytometry (reference value: 0.21%); assay type: functional
# A-375 [6] = experiment: Cytotoxicity against human A375 cells assessed as reduction in cell viability after 72 hrs by MTT assay; assay type: functional, cell-based; conditions: A-375, 72 h
# Outline: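 Cells exposed to compound for 72 h and viability read by MTT; IC50 from three independent experiments.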
# B16-F10 [7] = experiment: Induction of apoptosis in mouse B16F10 cells assessed as increase in P-53 level upto 1000 nM incubated for 48 hrs by Western blot analysis; assay type: functional, cell-based; conditions: dose nM <=1000, time 48.0 hrs
# Outline: (§3)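 A375 and B16F10 cells incubated with compound for 48 h. Cleaved caspase-3, cleaved PARP, total P53, Bcl-2 and Bax measured by western blot.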
# [8] = biological target: T2, Protein cereblon/Cyclin-dependent kinase 2 (Mus musculus) (UniProt P97377+Q8C7D2); experiment: Protac activity at CRBN/CDK2 in mouse B16F10 cells assessed as induction of CDK2 protein degradation at 100 nM for 6 hrsin presence of Pomalidomide by Western blot analysis; assay type: cell-based; conditions: B16-F10, time 6.0 hrs; outline: as §2
# [9] = biological target: T1, Protein cereblon/Cyclin-dependent kinase 6 (Mus musculus); experiment: Protac activity at CRBN/CDK6 in mouse B16F10 cells assessed as induction of CDK6 protein degradation at 100 nM for 6 hrs in presence of proteasome inhibitor MG132 by Western blot analysis; assay type: cell-based; conditions: B16-F10; outline: as §2
# [10] = Tmax in Sprague-Dawley rat at 200 mg/kg, po; assay type: ADME, organism-based; conditions: in vivo
# Outline: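 SD rats, n = 3, single dose of prodrug: IV by tail vein at 10 mg/Kg, or PO at 200 mg/Kg. Plasma levels of prodrug and released active degrader followed over 0–12 h. Parameters derived by a non-compartmental model.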
# [11] = Cmax in Sprague-Dawley rat at 10 mg/kg, iv; assay type: ADME, organism-based; parameters: route intravenous, dose 10 mg/kg; conditions: in vivo
# [12] = biological target: T3, Protein cereblon/Cyclin-dependent kinase 4 (Mus musculus) (UniProt P30285+Q8C7D2); experiment: Protac activity at CRBN/CDK4 in mouse B16F10 cells assessed as induction of CDK4 protein degradation at 100 nM for 6 hrsin presence of Ribociclib by Western blot analysis; assay type: cell-based; conditions: B16-F10, time 6.0 hrs
# [13] = biological target: T1, Protein cereblon/Cyclin-dependent kinase 6 (Mus musculus); experiment: Protac activity at CRBN/CDK6 in mouse B16F10 cells assessed as induction of CDK6 protein degradation at 100 nM for 6 hrsin presence of methyl 6-(7-cyclopentyl-6-(dimethylcarbamoyl)-7H-pyrrolo[2,3-d]pyrimidin-2-ylamino)nicotinate by Western blot analysis; assay type: cell-based; conditions: B16-F10, time 6.0 hrs; outline: as §2
# [14] = biological target: T2, Protein cereblon/Cyclin-dependent kinase 2 (Mus musculus); experiment: Protac activity at CRBN/CDK2 in mouse B16F10 cells assessed as induction of CDK2 protein degradation at 500 nM by Western blot analysis; assay type: cell-based; conditions: B16-F10, time hrs <=12, TDE = time-dependent effect; outline: as §1
# A-375 [15] = experiment: Induction of apoptosis in human A-375 cells assessed as viable cells at 500 nM incubated for 48 hrs by Annexin V-FITC/PI staining based flow cytometry (reference value: 93.3%); assay type: functional; conditions: read-out: Activity
# B16-F10 [16] = experiment: Induction of apoptosis in mouse B16F10 cells assessed as viable cells at 250 nM incubated for 48 hrs by Annexin V-FITC/PI staining based flow cytometry (reference value: 95.9%); assay type: functional; conditions: read-out: Activity
# [17] = AUC (0 to 12 hrs) in Sprague-Dawley rat at 200 mg/kg, po; assay type: ADME, organism-based; parameters: time < 12 hr, route oral, dose 200 mg/kg; conditions: in vivo
# Outline: (§4)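 Single oral dose of 200 mg/Kg to SD rats (n = 3). Prodrug and released active degrader quantified in plasma over 0–12 h; Cmax, Tmax and AUC0-12 derived by non-compartmental model.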
# A-375 [18] = experiment: Induction of apoptosis in human A-375 cells assessed as increase in bax level upto 2000 nM incubated for 48 hrs by Western blot analysis; assay type: functional, cell-based; conditions: dose nM <=2000, time 48.0 hrs; outline: as §3
# A-375 [19] = experiment: Induction of cell cycle arrest in human A-375 cells assessed as accumulation at G0/G1 phase upto […] incubated for 48 hrs by propidium iodide staining based flow cytometry; assay type: functional
# Outline: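 Tumor cells incubated 48 h in complete medium with compound or DMSO at various concentrations, stained with propidium iodide, and DNA content read by flow cytometry. G0/G1, S and G2/M fractions reported; mean ± SD, n = 3, Student's t-test.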
# B16-F10 [20] = experiment: Induction of apoptosis in mouse B16F10 cells assessed as decrease in Bcl-2 level upto 1000 nM incubated for 48 hrs by Western blot analysis; assay type: functional, cell-based; conditions: dose nM <=1000, time 48.0 hrs; outline: as §3
# [21] = biological target: Protein cereblon/Cyclin-dependent kinase 2 (Homo sapiens) (UniProt P24941+Q96SW2); experiment: Protac activity at CRBN/CDK2 in human A-375 cells assessed as induction of CDK2 protein degradation after 12 hrs by Western blot analysis; assay type: cell-based; conditions: dose 62.5-1000 nM; outline: as §1
# A-375 [22] = experiment: Induction of apoptosis in human A-375 cells assessed as necrotic cells at 1000 nM incubated for 48 hrs by Annexin V-FITC/PI staining based flow cytometry (reference value: 0.602%); assay type: functional
# A-375 [23] = experiment: Induction of apoptosis in human A-375 cells assessed as increase in cleaved caspase 3 level incubated for 48 hrs by Western blot analysis; assay type: functional, cell-based; conditions: dose nM <=2000, time 48.0 hrs; outline: as §3
# [24] = biological target: T3, Protein cereblon/Cyclin-dependent kinase 4 (Mus musculus); experiment: Protac activity at CRBN/CDK4 in mouse B16F10 cells assessed as induction of CDK4 protein degradation at 100 nM for 6 hrs in presence of proteasome inhibitor MG132 by Western blot analysis; assay type: cell-based; conditions: B16-F10; outline: as §2
# [25] = biological target: T2, Protein cereblon/Cyclin-dependent kinase 2 (Mus musculus); experiment: Protac activity at CRBN/CDK2 in mouse B16F10 cells assessed as induction of CDK2 protein degradation at 100 nM for 6 hrs in presence of proteasome inhibitor MG132 by Western blot analysis; assay type: cell-based; conditions: B16-F10; outline: as §2
# [26] = Cmax in Sprague-Dawley rat at 200 mg/kg, po; assay type: ADME, organism-based; parameters: route oral, dose 200 mg/kg; conditions: in vivo; outline: as §4
# B16-F10 [27] = experiment: Induction of cell cycle arrest in mouse B16-F10 cells assessed as accumulation at G2 phase at 25 uM incubated for 48 hrs by propidium iodide staining based flow cytometry (reference value: 18.22%); assay type: functional
# T2 sequence (Q8C7D2 whole entry, looked up, other chains not shown): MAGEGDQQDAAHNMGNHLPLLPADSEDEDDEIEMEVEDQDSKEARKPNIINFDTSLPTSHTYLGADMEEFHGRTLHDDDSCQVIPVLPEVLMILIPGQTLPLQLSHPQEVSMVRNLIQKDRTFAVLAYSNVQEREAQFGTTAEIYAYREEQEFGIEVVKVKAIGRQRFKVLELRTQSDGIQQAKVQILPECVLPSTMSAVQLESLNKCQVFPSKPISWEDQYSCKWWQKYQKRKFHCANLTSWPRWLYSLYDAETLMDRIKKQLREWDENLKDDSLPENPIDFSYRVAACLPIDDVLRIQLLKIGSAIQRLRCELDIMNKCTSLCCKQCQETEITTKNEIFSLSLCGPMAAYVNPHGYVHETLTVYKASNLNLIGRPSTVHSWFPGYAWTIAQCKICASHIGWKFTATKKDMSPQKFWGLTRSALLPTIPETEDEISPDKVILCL
# T1 sequence (Q64261 whole entry, looked up): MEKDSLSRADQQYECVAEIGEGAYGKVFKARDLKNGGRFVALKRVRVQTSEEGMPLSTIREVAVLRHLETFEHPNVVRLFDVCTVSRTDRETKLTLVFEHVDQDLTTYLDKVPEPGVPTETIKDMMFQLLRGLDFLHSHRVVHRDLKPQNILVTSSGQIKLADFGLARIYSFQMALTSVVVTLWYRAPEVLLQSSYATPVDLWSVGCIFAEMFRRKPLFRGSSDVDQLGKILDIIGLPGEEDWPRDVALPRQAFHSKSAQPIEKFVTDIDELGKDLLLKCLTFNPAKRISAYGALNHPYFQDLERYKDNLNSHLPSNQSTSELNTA
# T1 sequence (Q8C7D2 whole entry, looked up): as the sequence (Q8C7D2 whole entry, looked up, other chains not shown) above
# T3 sequence (P30285 whole entry, looked up): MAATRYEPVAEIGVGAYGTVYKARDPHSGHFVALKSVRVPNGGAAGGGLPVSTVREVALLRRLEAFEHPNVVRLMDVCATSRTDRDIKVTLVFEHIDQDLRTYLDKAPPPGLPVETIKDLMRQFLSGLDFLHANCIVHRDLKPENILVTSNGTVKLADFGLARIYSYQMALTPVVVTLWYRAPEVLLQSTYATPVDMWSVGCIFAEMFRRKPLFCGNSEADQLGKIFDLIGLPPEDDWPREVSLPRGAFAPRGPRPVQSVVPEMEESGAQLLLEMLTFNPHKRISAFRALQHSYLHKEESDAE
# T3 sequence (Q8C7D2 whole entry, looked up): as the sequence (Q8C7D2 whole entry, looked up, other chains not shown) above
# Chain of Protein cereblon/Cyclin-dependent kinase 6 (Homo sapiens) (Q00534 whole entry, looked up): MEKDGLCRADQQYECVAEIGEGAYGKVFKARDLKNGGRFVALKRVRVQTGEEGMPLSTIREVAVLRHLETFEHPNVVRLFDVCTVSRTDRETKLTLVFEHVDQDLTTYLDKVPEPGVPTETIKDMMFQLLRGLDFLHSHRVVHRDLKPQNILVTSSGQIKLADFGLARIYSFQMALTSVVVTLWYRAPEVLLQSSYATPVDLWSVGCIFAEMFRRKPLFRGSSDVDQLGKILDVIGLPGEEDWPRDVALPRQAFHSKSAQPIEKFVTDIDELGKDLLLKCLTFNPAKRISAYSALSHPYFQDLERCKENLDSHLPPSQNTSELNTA
# Chain of Protein cereblon/Cyclin-dependent kinase 6 (Homo sapiens) (Q96SW2 whole entry, looked up): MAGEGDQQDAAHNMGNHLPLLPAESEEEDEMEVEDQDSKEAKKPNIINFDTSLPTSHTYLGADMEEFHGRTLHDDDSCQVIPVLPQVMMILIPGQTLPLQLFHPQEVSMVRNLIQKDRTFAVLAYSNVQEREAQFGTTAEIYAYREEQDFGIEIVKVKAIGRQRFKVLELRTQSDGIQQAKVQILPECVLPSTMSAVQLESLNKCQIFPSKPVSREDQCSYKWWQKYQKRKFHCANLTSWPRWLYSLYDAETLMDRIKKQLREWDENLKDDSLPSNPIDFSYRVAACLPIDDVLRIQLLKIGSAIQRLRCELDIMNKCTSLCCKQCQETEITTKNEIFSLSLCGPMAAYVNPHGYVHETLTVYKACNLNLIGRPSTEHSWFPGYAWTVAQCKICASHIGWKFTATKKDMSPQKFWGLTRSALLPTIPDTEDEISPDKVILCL
compound,measurement,setting,value
CN(C)C(=O)c1cc2cnc(Nc3ccc(C(=O)NCCCCCCNc4cccc5c4C(=O)N(C4CCC(=O)NC4=O)C5=O)cc3)nc2n1C1CCCC1 (configuration not stated),Activity,[1],Dose-dependent effect
same,Activity,B16-F10 [2],0.289%
same,Activity,[3],inactive
same,viability at 0.5 µM,B16-F10 [4],4.73%
same,Activity,B16-F10 [5],0.081%
same,pIC50,A-375 [6],6.78
same,Activity,B16-F10 [7],Active
same,Activity,[8],inactive
same,Activity,[9],inactive
same,Tmax,[10],15 min
same,Cmax,[11],59.9 µg/mL
same,Activity,[12],inactive
same,Activity,[13],inactive
same,Activity,[14],Tde
same,viability at 0.5 µM,A-375 [15],85.2%
same,viability at 0.25 µM,B16-F10 [16],23.4%
same,AUC,[17],823 µg·h/mL
same,Activity,A-375 [18],Active
same,Activity,A-375 [19],Active
same,Activity,B16-F10 [20],Active
same,Activity,[21],Dose-dependent effect
same,Activity,A-375 [22],0.273%
same,Activity,A-375 [23],Dose-dependent effect
same,Activity,[24],inactive
same,Activity,[25],inactive
same,Cmax,[26],692 µg/mL
same,Activity,B16-F10 [27],19.56%

# — ChEMBL document CHEMBL4732105, “First orally bioavailable prodrug of proteolysis targeting chimera (PROTAC) degrades cyclin-dependent kinases 2/4/6 in vivo” (Eur J Med Chem, 2021)
